Results collected from several papers.
Lines come from different studies, so protocols differ.
Target: Serine/threonine-protein kinase 17B (STK17B, Homo sapiens, UniProt O94768)
Sequence (O94768 1-372, as in one of the studies): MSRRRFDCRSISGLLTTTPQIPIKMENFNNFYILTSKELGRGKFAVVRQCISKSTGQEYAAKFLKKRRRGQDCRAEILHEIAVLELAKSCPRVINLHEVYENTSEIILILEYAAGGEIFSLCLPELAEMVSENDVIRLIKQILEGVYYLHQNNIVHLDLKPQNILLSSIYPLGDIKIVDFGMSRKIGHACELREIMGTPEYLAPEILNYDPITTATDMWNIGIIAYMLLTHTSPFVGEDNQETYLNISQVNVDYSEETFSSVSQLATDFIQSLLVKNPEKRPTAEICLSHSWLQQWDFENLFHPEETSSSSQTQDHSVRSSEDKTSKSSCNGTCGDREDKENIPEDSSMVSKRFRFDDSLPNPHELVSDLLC

SMILES	effect on	action	technique	tested at	measurement	value
O=C(CSc1nc2nccnc2c(=O)n1CCc1ccccc1)Nc1nccs1	enzyme activity	inhibitor	–	10 µM	inhibition	11%
COc1cc(Cl)c(C(=O)N[C@@H](CN[C@H]2CC[C@@H](N)CC2)Cc2ccc(C#N)cc2)cc1-c1ccc(CN[C@H](C)c2ccc(C)cc2)o1	enzyme activity	inhibitor	–	1 µM	remaining activity	94%
NS(=O)(=O)c1ccc(CNc2nc(Nc3cccc(NC(=O)N4CCCC4)c3)ncc2Br)cc1	enzyme activity	inhibitor	radiometric	1 µM	remaining activity	23%
Cc1ccc(C(=O)Nc2ccc(CN3CCN(C)CC3)c(C(F)(F)F)c2)cc1C#Cc1cnc2cccnn12	enzyme activity	–	–	23.5 nM	remaining activity	100%
CS(=O)(=O)Nc1cccc(-c2csc(NC(=O)CSc3nc4nccnc4c(=O)n3CCc3ccccc3)n2)c1	enzyme activity	inhibitor	–	10 µM	inhibition	4%
Cc1nn(CC(F)(F)F)cc1Nc1ncc(Br)c(NCCCNC(=O)C2CCC2)n1	enzyme activity	inhibitor	radiometric	1 µM	remaining activity	5%
CCN1CCC2(CC1)NC(=O)c1c(c3ccc(Cl)c(Cl)c3n1C)C2C#N (racemic)	thermal stability	–	DSF	10 µM	ΔTm	1 °C
O=C(Nc1cccnn1)N1CC(C/C=C/c2cncc(Oc3ccc(C(F)(F)F)cn3)n2)C1	cell-free assay	–	competition with immobilised ligand	1 µM	remaining binding	100%
CN1CC(Oc2cnc(C#N)cc2-c2ccn3nc(NC(=O)C4CC4)cc3c2)C1	enzyme activity	inhibitor	–	1 µM	inhibition	-4%
C[C@H](NC(=O)c1cnc2n1[C@](C)(Cc1ccc(C#N)cc1)C(=O)N2c1cc(Cl)c(F)c(Cl)c1)C(=O)NC1(c2ccccn2)CC1	cell-free assay	–	competition with immobilised ligand	1 µM	remaining binding	100%
Cc1nn(CC(F)(F)F)cc1Nc1ncc(Br)c(NCCc2cnc[nH]2)n1	enzyme activity	inhibitor	radiometric	1 µM	remaining activity	12%
Cc1nc(N2CC[C@@H](O)C2)ncc1-c1cc(C(F)(F)F)cc2[nH]ncc12	cell-free assay	–	competition with immobilised ligand	1 µM	remaining binding	99%
Cc1nn(CC(F)(F)F)cc1Nc1nccc(NCc2ccc(S(N)(=O)=O)cc2)n1	enzyme activity	inhibitor	radiometric	1 µM	remaining activity	92%
Nc1ncnc2occ(-c3ccc(NC(=O)Nc4cc(C(F)(F)F)ccc4F)cc3)c12	cell-free assay	–	–	20 µM	remaining signal	94%
